In ChEMBL document CHEMBL3232757, “Structure-activity relationships for withanolides as inducers of the cellular heat-shock response” (J Med Chem, 2014):
pIC50: −log10 of the molar value. Values belong to the compound of their own block, whether it stands above or below them. Activity calls are given as the source filed them. The calls are words filed in the database; no cut-off is given here.

Assays:
Mus musculus [1] = test: Induction of heat shock activity in mouse assessed as upregulation of HSP72 protein level in spleen at 40 mg/kg, sc after 18 hrs by immunoblotting analysis relative to control; format: functional, organism-based; design: dose 40 mg/kg
How it was run: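 Mice given a single subcutaneous dose in cyclodextrin vehicle (hydroxypropyl β-cyclodextrin 30% w/v, DMSO 10% v/v). Controls received an equal volume of vehicle alone. Three mice per group at 40 mg/kg. Spleens harvested about 18 h after dosing, snap-frozen and lysed in nonionic detergent buffer. 15 μg protein/lane run on SDS-PAGE and immunoblotted for HSP72 and β-actin. HSP72 band intensity normalized to actin; Student's t test versus vehicle.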

Mus musculus [2] = test: Induction of heat shock activity in mouse assessed as upregulation of HSP72 protein level in spleen at 25 mg/kg, sc after 18 hrs by immunoblotting analysis; format: functional, organism-based; design: dose 25 mg/kg
How it was run: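 Mice were randomly assigned. Dosing was by subcutaneous injection, 25 mg/kg, in hydroxypropyl β-cyclodextrin 30% w/v with DMSO 10% v/v; vehicle controls got an equal volume; five mice per group. Spleens were taken about 18 h later, snap-frozen, pulverized and lysed in nonionic detergent buffer. 15 μg protein/lane went to SDS-PAGE and immunoblotting for HSP72. Band intensity was normalized to β-actin. Variance versus vehicle was compared by F test.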

[3] = Cytotoxicity against human NCI-H929 cells after 3 days by Alamar blue assay; format: functional, cell-based; settings: NCI-H929, 72 h
[4] = Cytotoxicity against human CHP100 cells assessed as inhibition of cell survival at 4 uM after 24 hrs by MTT assay relative to control; format: functional; settings: CHP100, 24 h
[5] = target: Heat shock 70 kDa protein 6 (Homo sapiens) (UniProt P17066); test: Induction of […] (unknown origin)-mediated heat shock response expressed in human 293T cells coexpressing GFP assessed as heat shock index after overnight incubation by luciferase reporter gene assay relative to control; format: cell-based
How it was run: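 293T cells transduced with a lentiviral EGFP–firefly luciferase fusion under HSP70B′ promoter elements, enriched by heat shock (42 °C, 1 h) plus FACS, then reverse-sorted to remove constitutive expressers. Cells in DMEM/10% FBS were seeded at 20 000/well and given serial dilutions next day, quadruplicate wells, overnight. Read by Steady-Glo luminescence. Index = [Log2(treated/control)]/concentration (μM) at maximal response.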

Mus musculus [6] = species on record: Mus musculus; test: Induction of heat shock protein-mediated heat shock response in mouse 3T3-Y9-B12 cells assessed as heat shock index after 24 hrs by fluorescence assay relative to control; format: cell-based
How it was run: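 Mouse 3T3-Y9-B12 heat-shock reporter cells seeded 20 000/well, left to adhere overnight, then exposed 24 h to compound at 1, 2, or 4 μM. After PBS wash, fluorescence read at excitation 485 nm and emission 530 nm. Heat-shock index calculated as [Log2(treated/control)]/concentration (μM).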

[7] = Cytotoxicity against human CHP100 cells assessed as inhibition of cell survival after 24 hrs by MTT assay; format: functional, cell-based; settings: CHP100, 24 h

Chain of Heat shock 70 kDa protein 6 (Homo sapiens) (P17066 whole entry, the tested form may be a part): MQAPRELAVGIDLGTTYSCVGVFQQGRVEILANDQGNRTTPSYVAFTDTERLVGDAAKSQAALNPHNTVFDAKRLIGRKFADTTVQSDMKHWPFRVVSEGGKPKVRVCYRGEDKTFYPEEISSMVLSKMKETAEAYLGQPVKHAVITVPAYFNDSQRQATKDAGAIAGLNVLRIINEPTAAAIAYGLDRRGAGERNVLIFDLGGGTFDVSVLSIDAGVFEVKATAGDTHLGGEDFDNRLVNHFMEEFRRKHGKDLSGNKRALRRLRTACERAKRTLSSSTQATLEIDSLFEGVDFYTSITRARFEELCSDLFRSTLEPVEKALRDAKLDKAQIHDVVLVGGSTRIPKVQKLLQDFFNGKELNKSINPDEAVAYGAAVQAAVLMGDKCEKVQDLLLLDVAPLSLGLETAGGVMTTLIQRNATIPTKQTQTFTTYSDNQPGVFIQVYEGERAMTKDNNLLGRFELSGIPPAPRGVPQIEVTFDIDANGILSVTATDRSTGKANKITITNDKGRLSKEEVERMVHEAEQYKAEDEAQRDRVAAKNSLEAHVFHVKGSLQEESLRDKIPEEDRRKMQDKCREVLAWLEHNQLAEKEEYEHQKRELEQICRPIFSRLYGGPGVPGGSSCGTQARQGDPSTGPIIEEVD

Structure (SMILES): CC(=O)OCC1=C(C)C[C@H]([C@@H](C)[C@H]2CC[C@H]3[C@@H]4C[C@H]5O[C@]56[C@H](OC(C)=O)C=CC(=O)[C@]6(C)[C@H]4CC[C@]23C)OC1=O
- Activity (Mus musculus [1]): Active
- Activity (Mus musculus [2]): Active

- Activity [5]: Dose-dependent effect
- fold change (FC) [5]: 1.35
Structure (SMILES): CC1=C(CO)C(=O)O[C@@H]([C@@H](C)[C@H]2CC[C@H]3[C@@H]4C[C@H]5O[C@]56[C@@H](O)C=CC(=O)[C@]6(C)[C@H]4CC[C@]23C)C1 [WITHAFERIN A]
- pIC50 [3]: 6.60
- inhibition at 4 µM [4]: > 80%
- fold change (FC) (Mus musculus [6]): 2.1
- Activity (Mus musculus [2]): inactive
- pIC50 [7]: 6.01

- fold change (FC) [5]: 1.73
Structure (SMILES): CC(=O)O[C@H]1C=CC(=O)[C@]2(C)[C@H]3CC[C@]4(C)[C@@H]([C@H](C)[C@H]5CC(C)=C(CO)C(=O)O5)CC[C@H]4[C@@H]3C[C@H]3O[C@]132
- pIC50 [3]: 6.60
- inhibition at 4 µM [4]: > 80%
- pIC50 [7]: 6.11

Structure (SMILES): CC(=O)OCC1=C(C)C[C@H]([C@@H](C)[C@H]2CC[C@H]3[C@@H]4C[C@H]5O[C@]56[C@@H](O)C=CC(=O)[C@]6(C)[C@H]4CC[C@]23C)OC1=O
- pIC50 [3]: 6.60
- inhibition at 4 µM [4]: > 80%
- Activity [5]: Dose-dependent effect
- fold change (FC) [5]: 3.81
- pIC50 [7]: 6.64

- fold change (FC) [5]: 1.68
Structure (SMILES): CC1=C(CO)C(=O)O[C@@H]([C@@H](C)[C@H]2CC[C@H]3[C@@H]4C[C@H]5O[C@]56[C@H](O)C=CC(=O)[C@]6(C)[C@H]4CC[C@]23C)C1
- pIC50 [3]: 6.55
- inhibition at 4 µM [4]: > 80%
- pIC50 [7]: 6.03

- fold change (FC) [5]: 1.53
Structure (SMILES): CC(=O)O[C@H]1C=CC(=O)[C@]2(C)[C@H]3CC[C@]4(C)[C@@H]([C@H](C)[C@H]5CC(C)=C(C)C(=O)O5)CC[C@H]4[C@@H]3C[C@H]3O[C@]132
- pIC50 [3]: 6.37
- inhibition at 4 µM [4]: > 80%
- pIC50 [7]: 6.12

- fold change (FC) [5]: 1.65
Structure (SMILES): CC(=O)OCC1=C(C)C[C@H]([C@@H](C)[C@H]2C[C@@H](OC(C)=O)[C@H]3[C@@H]4C[C@H]5O[C@]56[C@@H](OC(C)=O)C=CC(=O)[C@]6(C)[C@H]4CC[C@@]32C)OC1=O
- pIC50 [3]: 6.62
- inhibition at 4 µM [4]: > 80%
- pIC50 [7]: 6.51

Structure (SMILES): CC(=O)OCC1=C(C)C[C@H]([C@@H](C)[C@H]2CC[C@H]3[C@@H]4C[C@H]5O[C@]56[C@H](O)C=CC(=O)[C@]6(C)[C@H]4CC[C@]23C)OC1=O
- pIC50 [3]: 7.30
- inhibition at 4 µM [4]: > 80%
- Activity [5]: Dose-dependent effect
- fold change (FC) [5]: 3.69
- fold change (FC) (Mus musculus [6]): 4.7
- pIC50 [7]: 6.66

Structure (SMILES): CC1=C(C)C(=O)O[C@@H]([C@@H](C)[C@H]2CC[C@H]3[C@@H]4C[C@H]5O[C@]56[C@@H](O)C=CC(=O)[C@]6(C)[C@H]4CC[C@]23C)C1
- pIC50 [3]: 6.06
- inhibition at 4 µM [4]: > 80%
- fold change (FC) [5]: 0.52
- pIC50 [7]: 6.19

- fold change (FC) [5]: 0.92
Structure (SMILES): CC(=O)OCC1=C(C)C[C@H]([C@@H](C)[C@H]2CC[C@H]3[C@@H]4C[C@H]5O[C@]56C(=O)C=CC(=O)[C@]6(C)[C@H]4CC[C@]23C)OC1=O
- pIC50 [3]: 6.34
- inhibition at 4 µM [4]: > 80%
- pIC50 [7]: 6.41

- fold change (FC) [5]: 0.78
Structure (SMILES): CC(=O)OCC1=C(C)C[C@H]([C@@H](C)[C@H]2CC[C@H]3[C@@H]4C[C@H]5O[C@]56[C@@H](OC(C)=O)[C@@H](OS(=O)(=O)O)CC(=O)[C@]6(C)[C@H]4CC[C@]23C)OC1=O
- pIC50 [3]: 5.98
- inhibition at 4 µM [4]: > 80%
- pIC50 [7]: 6.41
